# From PubChem BioAssay
# NS3 helicase inh: HCV NS3 helicase inhibition. 290,000 tested, 0.56% active. inhibition, % at 10.9 µM. NS3 helicase DNA unwinding, Cy5 molecular beacon fluorescence;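 active means inhibition above the mean of all tested compounds plus 3 SD, set per campaign, cut at about 35% in these data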;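 further: 0% = DMSO wells and 100% = thioflavine S control wells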
#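 test system = hepatitis C virus NS3 helicase domain fragment enzyme | reagent = annealed dual-labelled DNA beacon duplex, ATP-started | times = 1 h at 25 °C | detection = Cy5 fluorescence, 0 and 60 min reads | read-out basis = percent inhibition from t60/t0 fluorescence ratio | control set = DMSO and thioflavine S | replication = one well per compound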
# ZTA DNA inh: counter-screen for EBNA-1 inhibitors: inhibitors of Epstein-Barr virus ZTA; P03206; ZTA-DNA binding, fluorescence polarization; inhibition, % at 11 µM; 320,000 tested, 0.15% active; in the data active means inhibition above about 33%
# Target sequence (P03206 whole entry, looked up): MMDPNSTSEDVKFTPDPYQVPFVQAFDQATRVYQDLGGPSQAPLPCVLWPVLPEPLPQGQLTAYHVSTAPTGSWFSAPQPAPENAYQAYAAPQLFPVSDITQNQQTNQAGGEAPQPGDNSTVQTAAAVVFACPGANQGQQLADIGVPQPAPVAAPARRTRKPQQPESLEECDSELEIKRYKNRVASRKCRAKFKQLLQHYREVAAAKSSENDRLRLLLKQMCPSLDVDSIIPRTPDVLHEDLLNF
# EBNA-1 inhibitor: blocks EBNA-1 binding to DNA; EBNA-1 DNA binding, fluorescence polarization; inhibition, % at 14.8 µM; 300,000 tested, 0.34% active; AID 1950; in the data active means inhibition above about 28%
# CTSL1 counter: counter-screen for PFM18AAP inhibitors: inhibitors of F. hepatica cathepsin L1; recombinant F. hepatica cathepsin L1, Z-Leu-Arg-MCA fluorescence; inhibition, % at 5.96 µM; 300,000 tested, 0.49% active; AID 1906;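 active means inhibition above the mean of all tested compounds plus 3 SD, set per screening campaign, cut at about 17% in these data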;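 further: 0% = plate median of test compound wells and 100% = 1 µM Z-Phe-Ala-diazomethylketone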
# EBNA-1 confirm: EBNA-1 (EBV) inhibition, confirmation; shares compounds with EBNA-1 inhibitor; Recombinant EBNA-1 DBD, Cy5-DNA fluorescence polarization; inhibition, % at 14.8 µM; 830 tested, 35% active;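 active means mean inhibition across replicates above a set limit taken from the earlier primary screen, cut at about 28% in these data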;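 further: plate controls were EBNA-1 protein with DMSO for no effect and wells lacking EBNA-1 for full effect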
# ZTA counter trip: ZTA (EBV) inhibition, triplicate counter-screen | shares compounds with EBNA-1 inhibitor | Zta-ZRE DNA binding, Cy5 fluorescence polarization | inhibition, % at 11.1 µM | 830 tested, under 10 active | AID 2328;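 active means mean inhibition over triplicates above a set limit taken from the primary EBNA-1 screen, cut at about 37% in these data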;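 further: purified full length Zta protein with Cy5 labeled ZRE DNA probe; 0% = Zta with DMSO and 100% = wells lacking Zta protein; inhibitors lower polarization by freeing the labeled DNA probe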
# * = called active by the depositor; nt = no result given. Sampled rows, rich in hits. Any-hit rate of the full collection: about 1.4%.
SMILES,NS3 helicase inh,ZTA DNA inh,EBNA-1 inhibitor,CTSL1 counter,EBNA-1 confirm,ZTA counter trip
Cn1cc(C(=O)c2ccc(Cl)cc2Cl)cc1C(=O)N/N=C(\N)COc1ccc(Cl)cc1,-8,1,-8,-1,nt,nt
CCOC(=O)N=S(=O)(Oc1ccc([N+](=O)[O-])cc1)c1ccccc1 (centres undefined),-5,3,137*,2,-5,-1
COc1ccc(-c2nc(SCC(=O)Nc3nccs3)c(-c3ccc(Cl)cc3)[nH]2)cc1,-31,4,73*,4,32*,-2
O=C(Nc1cccc2c1C(=O)NC2=O)c1cccnc1Cl,-4,0,6,-2,nt,nt
Cc1cccc(C)c1NC(=O)CSc1nnc(-c2ccco2)c(-c2ccco2)n1,36,2,-2,1,nt,nt
C=C(C)c1cccc(C(C)(C)NC(=O)NCCCN2CCCC2=O)c1,3,12,6,0,nt,nt
COc1ccc(-n2c(C)c3c(OC)cccc(=O)c3c2C)cc1,11,13,7,-5,nt,nt
Cc1ccccc1OCC(=O)Nc1ccc2c(c1)Cc1ccccc1-2,-2,11,29*,1,4,1
COc1ccc(-c2nn(CCC(=O)O)cc2CCC(=O)O)cc1,5,-23,1,1,nt,nt
CCSc1ccc([C@@H]2[C@@H]3C(=O)N(C)C(=O)[C@@H]3[C@]3(C(=O)OC)CCCCN23)cc1,nt,-6,-18,2,nt,nt
CC(C)NC(=S)NC(c1ccccc1)(c1ccccc1)c1ccccc1,-3,19,6,-6,nt,nt
CCOC(=O)C(C)c1nn(C)c(=O)c2ccccc12 (centres undefined),-3,-2,2,-2,nt,nt
O=C(Nc1ccc2c(c1)OCO2)C1CCN(c2ccc(S(=O)(=O)N3CCOCC3)cc2)CC1,0,3,29*,2,11,8
COc1ccc(CNC(=O)CCCCCn2c(SCC#N)nc3cc4c(cc3c2=O)OCO4)cc1,11,8,38*,-3,6,12
Cc1cccc(NC(=O)CSc2ccc(-c3cccs3)nn2)c1C,-13,10,29*,1,16,3
Cc1ccc(NC(=O)COC(=O)/C=C/c2cccs2)cc1,-4,-1,39*,-6,11,8
COc1ccc2c(c1)[nH]c1c(=O)n(/N=C/c3ccc(OC)c(CN4CCCC4)c3)cnc12,-17,10,-5,1,nt,nt
N#C/C(=C\c1cn(CCOc2ccccc2F)c2ccccc12)C(=O)NCc1cccs1,-8,20,124*,5,26,-5
COc1ccc(NC(=O)c2cc(-c3cc(Cl)ccc3O)n[nH]2)c(OC)c1,-4,23,33*,-4,19,3
Cc1cccc(N(C(=O)c2snc(C(N)=O)c2N)C(C(=O)NCC2CCCO2)c2ccc(N(C)C)cc2)c1C (centres undefined),-19,14,40*,3,97*,10
Cc1ccc(N=c2ssnc2Cl)cc1,-25,11,-6,4,nt,nt
CCN(CC)c1ccc2cc(C=O)c(=O)oc2c1,-1,-1,-11,13,nt,nt
Cc1ccc(C(=O)CSc2nc(C)cc(SCc3nnc(-c4ccccc4)o3)n2)cc1,8,-6,28*,2,23,10
COc1ccc(-c2ccc(C#N)c(SCC(=O)NC3CC3)n2)cc1OC,-6,6,32*,4,13,4
O=[N+]([O-])c1ccc(C[n+]2cc(-c3ccc(Cl)c(Cl)c3)n3c2CCCCC3)cc1,-47,-6,33*,2,0,10
SMILES,NS3 helicase inh,ZTA DNA inh,EBNA-1 inhibitor,CTSL1 counter,EBNA-1 confirm,ZTA counter trip
O=[N+]([O-])c1ccc(N2CCN(c3ccc(O)cc3)CC2)cn1,-11,10,0,0,nt,nt
O=C(Nc1ccc(O)c(-c2nc3ccccc3o2)c1)C1(c2ccc(Cl)cc2)CCCC1,5,-3,0,0,nt,nt
CC(=O)Nc1ccc(/C=C/c2nc(-c3ccccc3O)n[nH]2)cc1,-6,1,45*,7,-6,1
Cn1c(-c2ccc3c(c2)OCO3)cc(=O)c2ccccc21,5,-6,-5,0,nt,nt
O=C(COC(=O)c1cc(NS(=O)(=O)c2cccs2)ccc1O)Nc1cc(Cl)ccc1Cl,9,12,36*,-2,15,6
Cc1cccnc1NC(=O)c1ccc(S(=O)(=O)N2CCC(C)CC2)cc1,nt,18,31*,6,4,2
O=C(CCCN1C(=O)/C(=C/c2cccs2)SC1=S)NNC(=O)c1ccccc1O,4,20,40*,3,20,8
COc1ccc(NC(=O)c2ccc(C(=O)Nc3ccc(OC)cc3OC)cc2)c(OC)c1,3,-7,56*,-1,51*,10
Cn1c(O)c(N=NC(=O)c2cc(-c3cccs3)nc3ccccc23)c2ccccc21,4,-17,109*,2,82*,-8
COc1ccc(C(=O)Nc2ccc3c(c2)C(=O)NC3=O)cc1,-4,10,33*,-1,26,5
O=C(Nc1ccc2oc(-c3ccc4ccccc4c3)nc2c1)c1ccc2c(c1)OCCO2,5,12,31*,2,25,9
Cc1ccccc1NC(=O)Cc1nc(COC(=O)c2cc(Cl)ccc2O)cs1,-13,-7,33*,2,10,5
CCC(=O)Nc1cccc(NC(=S)NC(=O)c2cc3ccccc3o2)c1,2,2,31*,-2,12,16
CCNC(=S)N(Cc1ccco1)Cc1cc2cc3c(cc2[nH]c1=O)OCCO3,12,6,-18,-1,nt,nt
COc1cc(-c2ccc3c(=O)c4ccccc4n(C)c3c2)cc(OC)c1OC,-11,8,9,3,nt,nt
C=C1N(C)c2cc([N+](=O)[O-])c(N)cc2C1(C)C,-7,4,-2,1,nt,nt
Cc1ccc(Cn2c(N3CCN(CCO)CC3)nc3c2c(=O)n(C)c(=O)n3C)cc1,0,12,2,1,nt,nt
CC1(OC(=O)CCc2ccccc2)C(=O)C=C2C=C(c3ccsc3)OC=C2C1=O (centres undefined),nt,-5,-1,-4,nt,nt
CCC1=NN2C(=N)/C(=C\c3ccc(SCc4ccco4)o3)C(=O)N=C2S1,23,10,-1,2,nt,nt
COc1ccc(OC)c2c(C)cc(C)nc12,-4,-9,-6,-1,nt,nt
Cc1cccc(S(=O)(=O)Nc2ccc(-c3cn4ccccc4n3)cc2)c1,0,-22,-6,-1,nt,nt
CSc1cccc(NC(=O)NCc2cccc(CNC(=O)Nc3cccc(SC)c3)c2)c1,-1,7,34*,0,41*,3
CC1CCN(S(=O)(=O)c2ccc(NC(=O)Cn3nnc(-c4ccccc4)n3)cc2)CC1,-35,19,30*,0,5,-15
O=C(CNC(=O)c1ccc(-c2ccccc2)cc1)OCc1c(Cl)cccc1Cl,0,-9,15,-2,nt,nt
O=c1c2ccccc2nc2c3ccccc3c(NCc3ccco3)nn12,15,5,32*,3,2,-7
COc1ccc(-c2ccc(C#N)c(SCC(=O)NCc3ccco3)n2)cc1OC,9,-6,45*,0,41*,0
